The text below walks through data of the RNAGym collection of RNA variant scans (doi:10.1038/s41586-018-0170-7).

The chains are these.
B1: tRNA (parent)
chain: GUUCCGUUGGCGUAAUGGUAACGCGUCUCCCUCCUAAGGAGAAGACUGCGGGUUCGAGUCCCGUACGGAACG

Variants of B1 are the subject of this series. Briefly: yeast fitness, log relative to wild type (ln ratio); higher = fitter; tRNA-Arg(CCU), competitive growth, 37 C, 1 M NaCl. Summed up: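 Genotype fitness is expressed as the natural log of its generations over those of the wild type. Each pool of the tRNA-Arg(CCU) variant library, carried on a HIS3 centromeric plasmid in BY4742 lacking the chromosomal gene, came from one of two independent transformations and grew 4 generations in SC-HIS at 30 °C before ~6.5 generations (~26.5 h) in SC-HIS 1M NaCl at 37 °C. Generation numbers used OD-scaled log2 output/input frequencies from 125 bp paired-end Illumina sequencing, combined across replicates by inverse-variance weighting.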
As to GUUCCGUUGGCGUAAUGGUAACGCGUCUCCCUCCUAAGGAGAAGAUUGCGGGUUCGAGUCCCGUAAGGGAUG [C46U C66A A69G C71U], the “yeast fitness (ln)” value was -0.0675.
The result for GUUCCGUUGGCGUAAUGGUAACGCGUCUCCCUCCUAAGGAGAAGAUUGCGGGUUCGAGUCCCGUAAGGAUUG [C46U C66A A70U C71U] reads -0.022; that for GUUCCGUUGGCGUAAUGGUAACGCGUCUCCCUCCUAAGGAGACGAUUGCGGGUUCGAGUCCCGUAAGGAAUG [A43C C46U C66A C71U], -0.0684; that for GUUCCGUUGGCGUAAUGGUAACGCGUCUCCCUCCUAAGGAGAAGAUUGCGGGUUCGAGUCCCGUAUGGAGUG [C46U C66U A70G C71U], -0.0752.
To GUUCCGUUGGCGUAAUGGUAACGCGUCUCCCUCCUAAGGAGACGACUGCGGGUUCGAGUCCCGUAAGGGGUG [A43C C66A A69G A70G C71U] belongs -0.159; to GUUCCGUUGGCGUAAUGGUAACGCGUCUCCCUCCUAAGGAGACGACUGCGGGUUCGAGUCCCGUAUGGGACG [A43C C66U A69G], -0.174; to GUUCCGUUGGCGUAAUGGUAACGCGUCUCCCUCCUAAGGAGACGAUUGCGGGUUCGAGUCCCGUAUGGAGCG [A43C C46U C66U A70G], -0.0608.
To GUUCCGUUGGCGUAAUGGUAACGCGUCUCCCUCCUAAGGAGACGAUUGCGGGUUCGAGUCCCGUAUGGAUCG [A43C C46U C66U A70U] belongs -0.0743; to GUUCCGUUGGCGUAAUGGUAACGCGUCUCCCUCCUAAGGAGAAGAUUGCGGGUUCGAGUCCCGUACGGAGUG [C46U A70G C71U], -0.0663.
For the variant GUUCCGUUGGCGUAAUGGUAACGCGUCUCCCUCCUAAGGAGAAGAUUGCGGGUUCGAGUCCCGUAAGGGUUG [C46U C66A A69G A70U C71U], the “yeast fitness (ln)” value was -0.282.
To GUUCCGUUGGCGUAAUGGUAACGCGUCUCCCUCCUAAGGAGAAGAUUGCGGGUUCGAGUCCCGUACGGAUUG [C46U A70U C71U] belongs -0.129; to GUUCCGUUGGCGUAAUGGUAACGCGUCUCCCUCCUAAGGAGAAGAUUGCGGGUUCGAGUCCCGUAUGGGUCG [C46U C66U A69G A70U], -0.0707; to GUUCCGUUGGCGUAAUGGUAACGCGUCUCCCUCCUAAGGAGAAGAUUGCGGGUUCGAGUCCCGUAUGGGGCG [C46U C66U A69G A70G], -0.216.
As to GUUCCGUUGGCGUAAUGGUAACGCGUCUCCCUCCUAAGGAGACGACUGCGGGUUCGAGUCCCGUAUGGAGUG [A43C C66U A70G C71U], the “yeast fitness (ln)” value was -0.156.
With GUUCCGUUGGCGUAAUGGUAACGCGUCUCCCUCCUAAGGAGACGACUGCGGGUUCGAGUCCCGUAUGGGAUG [A43C C66U A69G C71U], the “yeast fitness (ln)” value was -0.436.
On to GUUCCGUUGGCGUAAUGGUAACGCGUCUCCCUCCUAAGGAGACGACUGCGGGUUCGAGUCCCGUAAGGGGCG [A43C C66A A69G A70G], for which the “yeast fitness (ln)” value is -0.154.
To GUUCCGUUGGCGUAAUGGUAACGCGUCUCCCUCCUAAGGAGACGACUGCGGGUUCGAGUCCCGUAAGGGUCG [A43C C66A A69G A70U] belongs -0.153; to GUUCCGUUGGCGUAAUGGUAACGCGUCUCCCUCCUAAGGAGAAGAUUGCGGGUUCGAGUCCCGUAUGGGACG [C46U C66U A69G], -0.104; to GUUCCGUUGGCGUAAUGGUAACGCGUCUCCCUCCUAAGGAGAAGAUUGCGGGUUCGAGUCCCGUAUGGGUUG [C46U C66U A69G A70U C71U], -0.332.
The result for GUUCCGUUGGCGUAAUGGUAACGCGUCUCCCUCCUAAGGAGACGACUGCGGGUUCGAGUCCCGUAUGGGGUG [A43C C66U A69G A70G C71U] reads -0.22; that for GUUCCGUUGGCGUAAUGGUAACGCGUCUCCCUCCUAAGGAGACGACUGCGGGUUCGAGUCCCGUAAGGGAUG [A43C C66A A69G C71U], -0.226.
To GUUCCGUUGGCGUAAUGGUAACGCGUCUCCCUCCUAAGGAGAAGAUUGCGGGUUCGAGUCCCGUAAGGAAUG [C46U C66A C71U] belongs -0.0724; to GUUCCGUUGGCGUAAUGGUAACGCGUCUCCCUCCUAAGGAGACGACUGCGGGUUCGAGUCCCGUACGGAAUG [A43C C71U], -0.038.
For the variant GUUCCGUUGGCGUAAUGGUAACGCGUCUCCCUCCUAAGGAGAAGAUUGCGGGUUCGAGUCCCGUAAGGGGUG [C46U C66A A69G A70G C71U], the “yeast fitness (ln)” value was -0.0571.
To GUUCCGUUGGCGUAAUGGUAACGCGUCUCCCUCCUAAGGAGAAGAUUGCGGGUUCGAGUCCCGUACGGGUUG [C46U A69G A70U C71U] belongs -0.138.
Regarding GUUCCGUUGGCGUAAUGGUAACGCGUCUCCCUCCUAAGGAGACGACUGCGGGUUCGAGUCCCGUAUGGGUUG [A43C C66U A69G A70U C71U], the “yeast fitness (ln)” value was -0.365.
Turning to GUUCCGUUGGCGUAAUGGUAACGCGUCUCCCUCCUAAGGAGAAGAUUGCGGGUUCGAGUCCCGUACGGGAUG [C46U A69G C71U], the “yeast fitness (ln)” value is -0.00543.
For GUUCCGUUGGCGUAAUGGUAACGCGUCUCCCUCCUAAGGAGAAGAUUGCGGGUUCGAGUCCCGUACGGGACG [C46U A69G], the “yeast fitness (ln)” value was -0.00396.
The result for GUUCCGUUGGCGUAAUGGUAACGCGUCUCCCUCCUAAGGAGACGAUUGCGGGUUCGAGUCCCGUAUGGGAUG [A43C C46U C66U A69G C71U] reads -0.273; that for GUUCCGUUGGCGUAAUGGUAACGCGUCUCCCUCCUAAGGAGAAGAUUGCGGGUUCGAGUCCCGUAUGGGGUG [C46U C66U A69G A70G C71U], -0.084; that for GUUCCGUUGGCGUAAUGGUAACGCGUCUCCCUCCUAAGGAGACGAUUGCGGGUUCGAGUCCCGUAUGGGGUG [A43C C46U C66U A69G A70G C71U], -0.158.
The result for GUUCCGUUGGCGUAAUGGUAACGCGUCUCCCUCCUAAGGAGAAGACUGCGGGUUCGAGUCCCGUAAGGGACG [C66A A69G] reads -0.0295; that for GUUCCGUUGGCGUAAUGGUAACGCGUCUCCCUCCUAAGGAGACGAUUGCGGGUUCGAGUCCCGUAUGGAAUG [A43C C46U C66U C71U], -0.115.
To GUUCCGUUGGCGUAAUGGUAACGCGUCUCCCUCCUAAGGAGACGAUUGCGGGUUCGAGUCCCGUAUGGGUUG [A43C C46U C66U A69G A70U C71U] belongs -0.356; to GUUCCGUUGGCGUAAUGGUAACGCGUCUCCCUCCUAAGGAGAAGAUUGCGGGUUCGAGUCCCGUACGGGUCG [C46U A69G A70U], -0.0401; to GUUCCGUUGGCGUAAUGGUAACGCGUCUCCCUCCUAAGGAGAAGAUUGCGGGUUCGAGUCCCGUACGGGGCG [C46U A69G A70G], -0.0172.
Regarding GUUCCGUUGGCGUAAUGGUAACGCGUCUCCCUCCUAAGGAGACGACUGCGGGUUCGAGUCCCGUAUGGAACG [A43C C66U], the “yeast fitness (ln)” value is -0.178.
